PubChem BioAssay AID504383 (The Scripps Research Institute Molecular Screening Center, 2011)
Among all 2,500 compounds or so, about 1,200 (48%) were called active. The set was probably picked from earlier hits. Some of the results follow. A number with no mark means an inactive call.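 Rule for the calls: active = mean activation above the low control average plus 3 SD, as set in the primary screen (cut at about 12% in these data); inactive = the rest.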

target: Troponin I, cardiac muscle (Homo sapiens) + Troponin T, cardiac muscle (Homo sapiens) + Troponin C, slow skeletal and cardiac muscles (Homo sapiens) (UniProt P19429+P45379+P63316); assay: cardiac RTF calcium sensitivity activators, confirmation, biochemical, IANBD-TnC fluorescence, triplicate (AID 504383); conditions: IANBD-labeled cardiac RTF, Ca2+ sensitivity fluorescence; at 7.2 µM; hits give high values; scaled from EC20 to saturating calcium; tested at EC20 calcium, 0.472 mM;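 note: 0% = DMSO at 0.472 mM calcium and 100% = DMSO at 2.9 mM calcium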
Outline: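 Material: labelled regulated thin filaments; Reagent: 0.472 mM calcium; Incubation: 15 min compound incubation with filaments at 25 °C; Detection: filament fluorescence intensity; Evaluation: fluorescence increase normalised to calcium controls; Benchmarks: low control EC20 calcium, high control EC100 calcium.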

| SMILES | activation |
| --- | --- |
| CC(=O)OCC[N+](C)(C)C | 54.7% (active) |
| CC(C)OC(=O)CC(=O)CSc1nc(-c2ccc(F)cc2)cc(-c2ccccc2)c1C#N | 38.9% (active) |
| Cc1ccccc1-c1noc(-c2cccs2)n1 | 24.3% (active) |
| COc1cccc(CNC(=O)CCC(=O)N2CC(C)Oc3ccccc32)c1OC (centres undefined) | 4.26% |
| O=C(NC1CCCCC1)c1cccc2c1C(=O)c1ccc(N3CCC(Cc4ccccc4)CC3)cc1S2(=O)=O | 5.3% |
| NC(=O)c1c[nH]c2ccccc12 | 717% (active) |
| O=c1oc2cc(O)ccc2cc1-c1nc2c(s1)CCc1ccccc1-2 | 7.71% |
| CCc1cc[n+](-c2nc3ccccc3nc2[N-]S(=O)(=O)c2ccc(Br)s2)cc1 | -1.89% |
| COc1cc([N+](=O)[O-])ccc1N/C=C/C(=O)c1cccs1 | 5.01% |
| CC(C)(C)C(=O)/C=c1\s/c(=C\c2ccc(-c3ccc([N+](=O)[O-])cc3)o2)c(=O)n1CC(=O)NC(N)=O | 46.3% (active) |
| COC(=O)c1c(NC(=O)c2ccnn2C)sc(C)c1C | 5.98% |
| CCCCNC(=O)COC(=O)c1c2c(nc3ccccc13)/C(=C\c1cccs1)CC2 | 6.15% |
| Cc1nn(-c2ccccc2)c(Cl)c1C(=O)NC1CCCCC1 | 20.7% (active) |
| CCC(C(=O)O)N1C(=O)/C(=C/c2cccn2C)SC1=S (centres undefined) | 52.1% (active) |
| O=C1N/C(=C\c2ccsc2)C(=O)N1Cc1ccc(F)cc1 | 4.06% |
| Cc1nnc(SCC(=O)NC(C)(C)C)n1C1CCCCC1 | 45% (active) |
| COc1ccc(CN=C2NC(=O)CC(C(=O)Nc3ccc(F)cc3)S2)cc1 (centres undefined) | 10.2% |
| Cc1ccc(NC(=S)Nc2ccc3nc(-c4ccccn4)c(-c4ccccn4)nc3c2)cc1C | 15.9% (active) |
| O=[N+]([O-])c1ccc(C2=NN(c3ccccc3)C(c3ccco3)C2)cc1 (centres undefined) | 1.19% |
| CCN(CC)c1ccc(/C=C(\C#N)C(=O)NCc2ccccc2)cc1 | 60.6% (active) |
| COc1ccc(CC/C(C)=N\NC(N)=O)cc1 | 16.2% (active) |
| CCOC(=O)c1c(/N=C/c2cccc([N+](=O)[O-])c2O)sc(C)c1C | 7.57% |

| SMILES | activation |
| --- | --- |
| Fc1ccc(C2=CC(c3ccco3)n3ncnc3N2)cc1 (centres undefined) | 18.9% (active) |
| COc1ccc(N2CCN(S(=O)(=O)Cc3ccccc3)CC2)cc1 | 10.5% |
| CCN(CC)c1ccc(/C=C/C(=O)c2ccc(Br)cc2)cc1 | 11.2% |
| N#C/C(=C\c1ccc(O)c(O)c1)C(=O)NCCCc1ccccc1 | 4.22% |
| Cn1cccc1/C=C1\SC(=S)N(CC(=O)O)C1=O | 14.1% (active) |
| CCN(CC)CCCNC(=O)CCn1nc(-c2ccc(Cl)cc2)ccc1=O | 7.9% |
| CC(C)CC[n+]1ccccc1/C=C/c1ccc(N(C)C)cc1 | 7% |
| CCOC(=O)c1ccc(N=c2sc(C(=O)OC)cc(=O)n2CCCN2CCOCC2)cc1 | 4.75% |
| CCc1cc[n+](-c2nc([O-])sc2C=O)cc1 | 14.1% (active) |
| O=C(C1=NN(c2ccccc2)C2C(=O)N(c3ccccc3)C(=O)C12)c1ccccc1 (centres undefined) | 3.95% |
| O=c1cc2c(c(-c3ccccc3)n1Cc1ccccc1)[C@H](CCO)NC2 | 16.1% (active) |
| O=c1[nH]c2ccccc2nc1/C=C/c1ccc(F)cc1 | 9.41% |
| CCOC(=O)c1sc2nc(C)nc(SCC(=O)NC3CCS(=O)(=O)C3)c2c1C (centres undefined) | 32.3% (active) |
| CC1(C)CC(=O)c2sc(NC(=O)Cc3cccs3)nc2C1 | 4.44% |
| COc1ccc(-c2cc(C(F)(F)F)c3c(N)c(C(=O)NCCSC)sc3n2)cc1 | 5.88% |
| CC(NC(=O)CN1CCC(C(N)=O)CC1)c1ccccc1 (centres undefined) | 5.31% |
| C=CCN1C=CC(=CC=C(C#N)C#N)C=C1 | 668% (active) |
| Cc1cccc(Nc2c([N+](=O)[O-])c(=O)oc3ccccc23)c1 | 23.2% (active) |
| Cc1nc(-n2[nH]c3c(c2=O)CCCC3)[nH]c(=O)c1Cc1ccccc1 | 28% (active) |
| CC(OC(=O)c1c2c(nc3ccccc13)/C(=C\c1ccc3c(c1)OCO3)CCC2)C(=O)Nc1ccc(S(N)(=O)=O)cc1 (centres undefined) | 3.14% |
| CSc1nc2ccccc2n1CC(=O)Nc1c(C)cccc1C | 12.7% (active) |
| O=C(CCc1ccc(S(=O)(=O)NCCc2ccccc2)cc1)N1CCN(Cc2ccc3c(c2)OCO3)CC1 | 1.31% |
